Test results published in ChEMBL document CHEMBL3580660, “Synthesis and Biological Evaluation of Novel Olean-28,13β-lactams as Potential Antiprostate Cancer Agents” (J Med Chem, 2015).
The source made the active and inactive calls. No cut-off for these calls is given here.

Key:
[1] = Apparent permeability across apical to basolateral side in human Caco2 cells at 0.5 uM measured after 30 mins by LC-MS/MS analysis; assay type: ADME, cell-based; details: Caco-2
Outline: (§1)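 Caco2 monolayers (passages 20−40) grown 21 days at 37 °C, 5% CO2; integrity checked by TEER. Test drug 0.5 μM applied in triplicate, apical pH 6.8, basolateral pH 7.4, 37 °C for 30 min, A→B and B→A. Donor and receiver sampled, concentration by LC−MS/MS; Papp calculated; efflux ratio = Papp B→A / Papp A→B.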

[2] = Antiproliferative activity against human WPMY-1 cells after 72 hrs by CCK8 assay; assay type: functional, cell-based; details: WPMY-1, 72 h
Outline: (§2)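 CCK-8 assay: DU-145, H460, Bxpc-3, BEL-7404 and nontumor WPMY-1 cells seeded at 5 × 10^3 cells/well in 10% FCS DMEM overnight, then exposed in triplicate to 0.041−10 μM for 72 h. CCK-8 added for final 30 min, absorbance 450 nm; inhibition relative to medium-only controls after background subtraction; IC50 as concentration giving 50% inhibition.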

[3] = Acute toxicity in ICR mouse assessed as survival at 640 mg/kg, oral gavage on day 14; assay type: organism-based; details: in vivo
Outline: (§3)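 ICR mice of both sexes, 7 weeks old, held under SPF conditions. Each got one gavage dose (800, 640, 512, 409.6 or 327.8 mg/kg) or vehicle, n = 8 per group. Deaths were recorded at 1 h, 4 h, 3 d and 4–14 d. Behaviour, water and food intake, body weight and activity were followed to day 14. LD50 given with 95% confidence limits.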

[4] = system: DU-145; test: Induction of apoptosis in human DU145 cells assessed as chromatin condensation and fragmentation at 0.08 to 0.32 uM after 24 hrs by Hoechst staining-based fluorescence microscopy; assay type: functional, cell-based
Outline: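 DU-145 cells exposed 24 h to compound or vehicle (0.1% DMSO), fixed in methanol 30 min, stained with 1 mg/mL Hoechst 33258, and scored under fluorescence microscope for chromatin condensation and nuclear fragmentation; three separate experiments.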

[5] = system: DU-145; test: Antiproliferative activity against human DU145 cells after 72 hrs by CCK8 assay; assay type: functional, cell-based; details: DU-145, 72 h; outline: as §2
[6] = system: Mus musculus; test: Toxicity in human DU145 cells xenografted in BALB/c mouse assessed as change in body weight at 17 mg/kg, oral gavage for 21 days relative to vehicle treated control; assay type: organism-based, DU-145; details: in vivo, 504 h
Outline: (§4)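 Male BALB/c nude mice (6−8 weeks, 18−22 g) implanted subcutaneously on right axillary flank with 2 × 10^6 DU-145 cells in 0.1 mL saline. At 100 ± 30 mm3 tumors, randomized (n = 5/group) to daily gavage for 21 days; vehicle DMSO/Cremphor EL/PBS 1:1:8. Tumor volume every 3 days; tumors excised and weighed at end; TGI from mean tumor weights vs vehicle; body weight tracked.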

[7] = Stability in rat plasma assessed as compound remaining after 1 hr by LC-MS/MS analysis; assay type: ADME, cell-free; details: read-out: Stability
Outline: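 Compound at 50 ng/mL incubated in pooled heparinized rat plasma, 37 °C, 60 min. Proteins precipitated with 5 volumes cold acetonitrile containing internal standard; remaining compound measured by LC−MS/MS and expressed as percent remaining; mean ± SD.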

[8] = system: Mus musculus; test: Acute toxicity in ICR mouse assessed as mortality at 409.6 mg/kg, oral gavage after 4 to 14 days; assay type: organism-based; details: in vivo; outline: as §3
[9] = Reduction in phosphorylated Akt protein expression in human DU145 cells at 0.08 to 0.32 uM after 24 hrs by Western blot analysis; assay type: functional, cell-based; details: DU-145
Outline: (§5)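 DU-145 cells (5 × 10^5/well) in 10% FCS Ham's F-12K overnight, treated in duplicate with compound or vehicle 24 h; lysed (Tris pH 8, EGTA, NaCl, NP-40, Triton X-100), protein by BCA. Blots blocked in 5% milk, probed for AKT, p-AKT Ser473, mTOR, p-mTOR Ser2448, Bax, Bcl-2, β-actin; ECL detection, densitometry relative to control; three separate experiments.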

[10] = Acute toxicity in ICR mouse assessed as survival at 409.6 mg/kg, oral gavage on day 14; assay type: organism-based; details: in vivo; outline: as §3
[11] = system: DU-145; test: Anticancer activity against human DU145 cells xenografted in BALB/c mouse assessed as decrease in tumor growth at 8.5 mg/kg, oral gavage for 21 days relative to vehicle treated control; assay type: functional; details: DU-145, po, 504 h; outline: as §4
[12] = system: Mus musculus; test: Toxicity in human DU145 cells xenografted in BALB/c mouse assessed as change in body weight at 8.5 mg/kg, oral gavage for 21 days relative to vehicle treated control; assay type: organism-based, DU-145; details: in vivo, 504 h; outline: as §4
[13] = system: Mus musculus; test: Acute toxicity in ICR mouse assessed as mortality at 409.6 mg/kg, oral gavage after 4 hrs; assay type: organism-based; details: in vivo; outline: as §3
[14] = system: Mus musculus; test: Acute toxicity in ICR mouse assessed as mortality at 512 mg/kg, oral gavage after 4 hrs; assay type: organism-based; details: in vivo; outline: as §3
[15] = Half life in human liver microsomes by LC-MS/MS analysis; assay type: ADME
Outline: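 Human liver microsomes at 0.2 mg/mL protein in 100 mM potassium phosphate−MgCl2 buffer pH 7.4, compound 5 μM with NADPH system at 37 °C; stopped with acetonitrile at 0, 5, 10, 15, 30, 60 min. After centrifugation, remaining compound quantified by LC−MS/MS to derive t1/2; mean ± SD.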

[16] = system: Mus musculus; test: Acute toxicity in ICR mouse assessed as mortality at 512 mg/kg, oral gavage after 1 hr; assay type: organism-based; details: in vivo; outline: as §3
[17] = system: DU-145; test: Induction of cell cycle arrest in human DU145 cells assessed as cells accumulation at S phase at 0.16 uM after 24 hrs by propidium iodide staining-based flow cytometry (reference value: 24%); assay type: functional
[18] = Antiproliferative activity against human Bel7404 cells after 72 hrs by CCK8 assay; assay type: functional, cell-based; details: BEL-7404, 72 h; outline: as §2
[19] = Antiproliferative activity against human H460 cells after 72 hrs by CCK8 assay; assay type: functional, cell-based; details: NCI-H460, 72 h; outline: as §2
[20] = system: DU-145; test: Induction of cell cycle arrest in human DU145 cells assessed as cells accumulation at G2/M phase at 0.16 uM after 24 hrs by propidium iodide staining-based flow cytometry (reference value: 22%); assay type: functional
[21] = Apparent permeability across basolateral to apical side in human Caco2 cells at 0.5 uM measured after 30 mins by LC-MS/MS analysis; assay type: ADME, cell-based; details: Caco-2; outline: as §1
[22] = system: Mus musculus; test: Acute toxicity in ICR mouse assessed as total mortality at 800 mg/kg, oral gavage up to 14 days; assay type: organism-based; details: in vivo, 336 h; outline: as §3
[23] = system: Mus musculus; test: Acute toxicity in ICR mouse assessed as mortality at 327.8 mg/kg, oral gavage after 1 hr; assay type: organism-based; details: in vivo; outline: as §3
[24] = system: Mus musculus; test: Acute toxicity in ICR mouse assessed as mortality at 640 mg/kg, oral gavage after 4 hrs; assay type: organism-based; details: in vivo; outline: as §3
[25] = system: DU-145; test: Anticancer activity against human DU145 cells xenografted in BALB/c mouse assessed as decrease in tumor growth at 17 mg/kg, oral gavage for 21 days relative to vehicle treated control; assay type: functional; details: DU-145, po, 504 h; outline: as §4
[26] = target: Serine/threonine-protein kinase mTOR (Homo sapiens) (UniProt P42345); test: Effect on mTOR protein expression in human DU145 cells at 0.08 to 0.32 uM after 24 hrs by Western blot analysis; assay type: functional, cell-based; details: DU-145; outline: as §5
[27] = system: DU-145; test: Induction of cell cycle arrest in human DU145 cells assessed as cells accumulation at G2/M phase at 0.08 uM after 24 hrs by propidium iodide staining-based flow cytometry (reference value: 22%); assay type: functional

For `CC1(C)CC[C@]23CC[C@@]4(C)[C@]5(C)CC[C@H]6C(C)(C)C(=O)C(C#N)=C[C@]6(C)C5=CC(=O)[C@@]4([C@@H]2C1)N(C1CCCCC1)C3=O`, the Papp A→B at 0.5 h, 0.5 µM [1] was 0.045 ×10⁻⁶ cm/s, the IC50 [2] was 6090 nM and the survival at 14 day [3] was 25%. The Activity [4] was “Active”, the IC50 [5] was 390 nM and the Activity [6] was “Non-toxic”. The remaining at 1 h [7] was 46%, the Activity [8] was “Non-toxic” and the inhibition [9] was “Active”. The survival at 14 day [10] was 88%, the inhibition in vivo at 8.5 mg/kg [11] was 30% and the Activity [12] was “Non-toxic”. The Activity [13] was “Non-toxic”, the Activity [14] was “Non-toxic” and the half-life [15] was 39 min. For the same compound, the Activity [16] was “Non-toxic”, the Activity [17] was 10% and the IC50 [18] was 460 nM. It also gave an IC50 [19] of 380 nM, an Activity [20] of 22% and a Papp B→A at 0.5 h, 0.5 µM [21] of 0.059 ×10⁻⁶ cm/s. For the same compound, the Activity [22] was “Toxic”, the Activity [23] was “Non-toxic” and the Activity [24] was “Non-toxic”. For the same compound, the inhibition in vivo at 17 mg/kg [25] was 62%, the Activity [26] was “inactive” and the Activity [27] was 19%.
